These results are taken from ChEMBL document CHEMBL1158723, “Daucane sesquiterpenes from Ferula hermonis” (2005).

Common to all, as to type: functional
Assay [1] deals with MCF7. Nature of the assay: Estrogenic effect in human MCF7 cells assessed as stimulation of cell proliferation at 0.1 ug/ml relative to control by [3H]hypoxanthine incorporation assay. The gist of the method:
(§1)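 MCF-7 cells were grown to confluence in DMEM with 10% FBS, trypsinized, and viable cells (Trypan blue) seeded at 10 000/well in phenol red-free medium. After overnight attachment, tamoxifen (2 μM) was added for 24 h. Cells were washed with Ca/Mg-free PBS, then exposed to test agents for 1 day. Triplicates; % proliferation scaled with no-compound as 0% and β-estradiol 10 nM as 100%; Dunnett's test.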

In assay [2] the test system is MCF7. The assay is described as follows: Estrogenic effect in human MCF7 cells assessed as stimulation of cell proliferation at 1 ug/ml relative to control by [3H]hypoxanthine incorporation assay. In outline: as §1
Assay [3] concerns MCF7. Nature of the assay: Estrogenic effect in human MCF7 cells assessed as stimulation of cell proliferation at 10 ug/ml relative to control by [3H]hypoxanthine incorporation assay. The gist of the method: as §1
Assay [4] relates to MCF7. The assay is described as follows: Estrogenic effect in human MCF7 cells assessed as stimulation of cell proliferation at 1 nM relative to control by [3H]hypoxanthine incorporation assay. The gist of the method:
(§2)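 MCF-7 cells were grown to confluence in DMEM with 10% FBS, trypsinized, and viable cells (Trypan blue) seeded at 10 000/well in phenol red-free medium. After overnight attachment, tamoxifen (2 μM) was added for 24 h. Cells were washed with Ca/Mg-free PBS, then exposed to test agents for 1 day. [3H]-hypoxanthine (9.25 kBq/well) was added for 12 h. Triplicates; % proliferation scaled with no-compound as 0% and β-estradiol 10 nM as 100%; Dunnett's test.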

Assay [5] relates to MCF7. Nature of the assay: Estrogenic effect in human MCF7 cells assessed as stimulation of cell proliferation at 10 nM relative to control by [3H]hypoxanthine incorporation assay. The gist of the method: as §2
For assay [6], the system named is MCF7. Nature of the assay: Estrogenic effect in human MCF7 cells assessed as stimulation of cell proliferation at 0.1 nM relative to control by [3H]hypoxanthine incorporation assay. The gist of the method:
as §2

SMILES strings stand for the structures.

With `CC1=CC(=O)[C@@H]2[C@@](C)(CC1)CC[C@@]2(O)C(C)C`, the Activity in the assay with MCF7 [1] amounted to 308.2%; in the assay on MCF7 [2] it was 97.5%; in the assay on MCF7 [3], 181.4%.
Turning to `C/C=C(/C)C(=O)O[C@@]1(C)CCC2=C(C(C)C)[C@@H](OCC)C[C@]2(C)CC1=O`, the Activity with MCF7 [1] is on record as 223.9%; in the assay on MCF7 [2], 321.4%; with MCF7 [3], 974.4%.
On to `CC1=CC(=O)[C@@H]2[C@](C)(CC[C@@]2(O)C(C)C)CC1=O`, for which the Activity with MCF7 [1] was 5.9%; with MCF7 [2] it was -26.5%; in the assay on MCF7 [3], -285.7%.
In the case of `C[C@]12CC[C@@H]3c4ccc(O)cc4CC[C@H]3[C@@H]1CC[C@@H]2O` [ESTRADIOL], the results for the Activity in the assay with MCF7 [4], in the assay on MCF7 [5] and in the assay on MCF7 [6] were 130.3%, 100% and 74.6%, respectively.
Turning to `O=c1c(-c2ccc(O)cc2)coc2cc(O)cc(O)c12` [GENISTEIN], the Activity in the assay with MCF7 [1] is given as -72.4%; in the assay on MCF7 [2], 114.8%; in the assay on MCF7 [3], -76.7%.
